From ChEMBL document CHEMBL2176871, “Development of ligands at γ-aminobutyrric acid type A (GABAA) receptor subtype as new agents for pain relief” (Bioorg Med Chem, 2011) come the findings set out here.

The species named for one series is Bos taurus. Nature of the series: Displacement of [3H]Ro151788 from GABA(A)/BzR in bovine cerebral cortex membrane at 10 uM. The series is classed as cell membranes. The method, boiled down: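 Bovine cerebral cortex membranes in 50 mM Tris-citrate pH 7.4; [3H]flumazenil displacement. Compounds first tested at a fixed 10 µM; Ki determined only when inhibition exceeded 80%, using at least six concentrations. Five experiments run in triplicate; IC50 obtained by iterative curve fitting and converted to Ki with the Cheng–Prusoff equation.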
On the technique in general: Loss of bound radioactivity is the signal in a displacement assay; it reports binding, not function.

In series [1] the test system is Mus musculus. Nature of the series: Antihyperalgesic activity against streptozotocin-induced hyperalgesia in Swiss albino mouse […] assessed as licking latency time at 30 mg/kg, po after 60 mins by hot plate test (reference value: 10.6 +/- 0.7 secs). The series is classed as functional. (Thermal pain tests record how soon the animal reacts.)
The test system of series [2] is Mus musculus. Description: Antihyperalgesic activity Swiss albino mouse […] assessed as licking latency time at 30 mg/kg, po after 60 mins by hot plate test (reference value: 17.4 +/- 1.2 secs). The series is classed as functional. The method, boiled down:
(§1)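 Hot plate at 52.5 ± 0.1 °C in non-diabetic male Swiss mice. Latency to licking of fore or hind paws was timed before dosing and every 15 min up to 60 min after oral dosing. Mice with pretest latencies below 12 s or above 18 s were excluded. Cut-off was 45 s.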

Series [3] deals with Mus musculus. Description: Antihyperalgesic activity against streptozotocin-induced hyperalgesia in Swiss albino mouse […] assessed as licking latency time at 30 mg/kg, po after 45 mins by hot plate test (reference value: 10.6 +/- 0.7 secs). It counts as functional.
For series [4], the system named is Mus musculus. Nature of the series: Antihyperalgesic activity Swiss albino mouse […] assessed as licking latency time at 30 mg/kg, po after 45 mins by hot plate test (reference value: 17.4 +/- 1.2 secs). The series is classed as functional. The essentials:
as §1

The test system of series [5] is Mus musculus. Description: Antihyperalgesic activity against streptozotocin-induced hyperalgesia in Swiss albino mouse […] assessed as licking latency time at 30 mg/kg, po after 30 mins by hot plate test (reference value: 10.6 +/- 0.7 secs). It counts as functional.
Series [6] deals with Mus musculus. Description: Antihyperalgesic activity Swiss albino mouse […] assessed as licking latency time at 30 mg/kg, po after 30 mins by hot plate test (reference value: 17.4 +/- 1.2 secs). It counts as functional. The method, boiled down: as §1
Series [7] has as its system Mus musculus. Nature of the series: Antihyperalgesic activity against streptozotocin-induced hyperalgesia in Swiss albino mouse […] assessed as licking latency time at 30 mg/kg, po after 15 mins by hot plate test (reference value: 10.6 +/- 0.7 secs). The series is classed as functional.
The test system of series [8] is Mus musculus. Description: Antihyperalgesic activity Swiss albino mouse […] assessed as licking latency time at 30 mg/kg, po after 15 mins by hot plate test (reference value: 17.4 +/- 1.2 secs). It counts as functional. The essentials: as §1
The test system of series [9] is Mus musculus. Description: Anxiolytic-like activity in Swiss albino mouse at 30 mg/kg, po after 30 mins by light/dark box test. The series is classed as functional, organism-based. Also noted: dose 30 mg/kg. The method, boiled down: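 Male Swiss mice tested in a two-compartment light/dark box. Transfers between compartments and time spent in the lit side recorded. Compound given po 30 min before testing, in 10 ml/kg; flumazenil given i.p. for antagonism; 8 mice per group.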

In series [10] the test system is Mus musculus. Nature of the series: Analgesic activity in Swiss albino mouse abdominal constriction model assessed as decrease in number of acetic acid-induced writhing at 30 to 60 mg/kg, po after 30 mins. The series is classed as functional, organism-based. The settings on record: Abdomen. The method, boiled down: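 Male Swiss albino mice (23–30 g). Compounds given po in 1% CMC vehicle 30 min before the test. Acetic acid 0.6% injected i.p. at 10 ml/kg. Stretching movements were counted for 10 min, starting 5 min after the acetic acid injection. 8–15 mice per group.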
Background: An intraperitoneal irritant provokes the stretching counted in writhing tests.

The subject of series [11] is Mus musculus. Nature of the series: Anticonvulsant activity in Swiss albino mouse […] assessed as protection against intraperitoneally administered pentylenetetrazol-induced seizures at 30 mg/kg, po after 30 mins. The series is classed as functional. The essentials: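 Male Swiss albino mice. Compounds given po and PTZ 90 mg/kg injected 30 min later; PTZ was dissolved in 0.9% NaCl saline. Clonic generalized convulsions were recorded over 30 min. Each value is the mean of 10 mice. The methods give the PTZ route as s.c. and the table footnote gives it as ip.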

Series [12] concerns Rattus norvegicus. Nature of the series: Antinociceptive activity in Sprague-Dawley rat mononeuropathy pain model assessed as increase in injured paw pressure at 100 mg/kg, po after 45 mins by paw pressure test relative to non-treated control. The series is classed as functional. The method, boiled down:
(§2)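 Chronic constriction injury: loose ligatures placed on the common sciatic nerve under chloral hydrate; contralateral sham dissection. Tested 14 days after surgery. Paw pressure applied at 32 g/s; threshold taken as the force causing the first struggle; cut-off 250 g; pretest outliers (<40 g or >75 g) excluded. Oral dosing in 10 ml/kg; read at 15, 30 and 45 min; compared with a CMC-treated group.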

Series [13] concerns Rattus norvegicus. Description: Antinociceptive activity in Sprague-Dawley rat mononeuropathy pain model assessed as increase in injured paw pressure at 100 mg/kg, po after 30 mins by paw pressure test relative to non-treated control. It counts as functional. The method, boiled down:
as §2

Series [14] relates to Rattus norvegicus. Nature of the series: Antinociceptive activity in Sprague-Dawley rat mononeuropathy pain model assessed as increase in injured paw pressure at 100 mg/kg, po after 15 mins by paw pressure test relative to non-treated control. It counts as functional. The method, boiled down: as §2
Series [15] has as its system Rattus norvegicus. Nature of the series: Toxicity in Sprague-Dawley rat mononeuropathy pain model assessed as effect on contralateral paw pressure at 100 mg/kg, po after 45 mins by paw pressure test. The series is classed as organism-based. Further details: dose 100 mg/kg, route oral. As to conditions: in vivo, 0.75 h. The method, boiled down: (§3)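 Same sciatic-ligation rat model, 14 days after surgery. Threshold measured on the non-operated contralateral hind paw by analgesimeter at 32 g/s; first-struggle endpoint; 250 g cut-off; pretest rats outside 40–75 g rejected. Compound given po in 10 ml/kg; readings at 15, 30 and 45 min.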

Series [16] relates to Rattus norvegicus. Description: Toxicity in Sprague-Dawley rat mononeuropathy pain model assessed as effect on contralateral paw pressure at 100 mg/kg, po after 30 mins by paw pressure test. The series is classed as organism-based. Further details: dose 100 mg/kg, route oral. The settings on record: in vivo, 0.5 h. The essentials: as §3
Series [17] concerns Rattus norvegicus. Description: Toxicity in Sprague-Dawley rat mononeuropathy pain model assessed as effect on contralateral paw pressure at 100 mg/kg, po after 15 mins by paw pressure test. It counts as organism-based. Also noted: dose 100 mg/kg, route oral. The settings on record: in vivo, 0.25 h. The method, boiled down: as §3
The subject of series [18] is Rattus norvegicus. Description: Antinociceptive activity in Sprague-Dawley rat mononeuropathy pain model assessed as increase in injured paw pressure at 30 mg/kg, po after 45 mins by paw pressure test relative to non-treated control. The series is classed as functional. The essentials: as §2
In series [19] the test system is Rattus norvegicus. Nature of the series: Antinociceptive activity in Sprague-Dawley rat mononeuropathy pain model assessed as increase in injured paw pressure at 30 mg/kg, po after 30 mins by paw pressure test relative to non-treated control. The series is classed as functional. The method, boiled down: as §2
In series [20] the test system is Rattus norvegicus. Description: Antinociceptive activity in Sprague-Dawley rat mononeuropathy pain model assessed as increase in injured paw pressure at 30 mg/kg, po after 15 mins by paw pressure test relative to non-treated control. It counts as functional. The essentials: as §2
Series [21] relates to Rattus norvegicus. Nature of the series: Toxicity in Sprague-Dawley rat mononeuropathy pain model assessed as effect on contralateral paw pressure at 30 mg/kg, po after 45 mins by paw pressure test. The series is classed as organism-based. Further details: dose 30 mg/kg, route oral. As to conditions: in vivo, 0.75 h. The method, boiled down:
as §3

The test system of series [22] is Rattus norvegicus. Description: Toxicity in Sprague-Dawley rat mononeuropathy pain model assessed as effect on contralateral paw pressure at 30 mg/kg, po after 30 mins by paw pressure test. The series is classed as organism-based. The settings on record: in vivo, 0.5 h. Further details: dose 30 mg/kg, route oral. The method, boiled down:
as §3

In series [23] the test system is Rattus norvegicus. Description: Toxicity in Sprague-Dawley rat mononeuropathy pain model assessed as effect on contralateral paw pressure at 30 mg/kg, po after 15 mins by paw pressure test. It counts as organism-based. Also noted: dose 30 mg/kg, route oral. As to conditions: in vivo, 0.25 h. The essentials: as §3

Each structure is given as a SMILES string. Active and inactive are the calls of the source.

As for `CCCCCOc1ccc2c(c1)n1ncc(I)c1n[n+]2[O-]`, in the series listed under Bos taurus, the inhibition (usually the share of the control response that was lost under treatment) is over 80%. Further, the Time with Mus musculus [1] is 9.1 s; in the series with Mus musculus [2], 17.5 s; with Mus musculus [3], 10.4 s; in the series with Mus musculus [4] it was 17.1 s; in the series with Mus musculus [5] it was 9.8 s; in the series with Mus musculus [6] it was 16.7 s. Further, the Time with Mus musculus [7] was determined as 9.2 s; in the series with Mus musculus [8] it was 18.3 s. The result in the series with Mus musculus [9] was Active. Further, the outcome with Mus musculus [10] was inactive. The Activity was 0% with Mus musculus [11]; 33.9 g in the series with Rattus norvegicus [12]; 38.4 g in the series on Rattus norvegicus [13]; 39.2 g in the series on Rattus norvegicus [14]; 60.5 g with Rattus norvegicus [15]; 61.3 g in the series with Rattus norvegicus [16]. In addition, the Activity in the series with Rattus norvegicus [17] worked out at 57.4 g; in the series with Rattus norvegicus [18], 34.2 g; in the series with Rattus norvegicus [19], 37.5 g; in the series with Rattus norvegicus [20], 35.6 g; with Rattus norvegicus [21] it was 63.1 g; in the series with Rattus norvegicus [22], 61.2 g. The Activity in the series with Rattus norvegicus [23] amounted to 57.3 g.
